Measured values as given in ChEMBL document CHEMBL3351588, “Design, synthesis and biological evaluation of N-alkyl or aryl substituted isoindigo derivatives as potential dual cyclin-dependent kinase 2 (CDK2)/glycogen synthase kinase 3β (GSK-3β) phosphorylation inhibitors” (Eur J Med Chem, 2014).

How the values were obtained:
K562 [1] = test: Induction of apoptosis in human K562 cells assessed as viable cells level at 10 uM after 24 hrs by Annexin V-FITC/propidium iodide staining based flow cytometry (reference value: 97.64%); type: functional
Summary of the method: (§1)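 K562 cells exposed for 24 h or 48 h to 0, 5.0, 10.0, 15.0, 20.0 or 30.0 µM; vehicle DMSO 0.5% v/v. Cells stained with FITC-Annexin V, then counterstained with PI, and analysed by FACScan flow cytometry. Quadrants: Annexin V−/PI− viable; Annexin V+/PI− early apoptotic; Annexin V+/PI+ late apoptotic/necrotic.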

K562 [2] = test: Increase in GSK3beta protein expression in human K562 cells at 5 to 30 uM after 24 hrs by Western blotting method; type: functional, cell-based
Summary of the method: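 K562 cells treated for 24 h; negative control DMSO 0.5% v/v, meisoindigo positive control. Lysates separated on 10% SDS-PAGE and transferred to nitrocellulose. Blocked with 5% milk in PBS-0.1% Tween-20, then probed for GSK-3β and p-GSK-3β (Ser9) for 2 h at room temperature, with β-actin as loading control. Detected with IRDye secondaries by infrared imaging and quantified by band gray value; p<0.05 versus DMSO.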

K562 [3] = test: Induction of apoptosis in human K562 cells assessed as early apoptotic cells level at 30 uM after 48 hrs by Annexin V-FITC/propidium iodide staining based flow cytometry (reference value: 0.24%); type: functional; summary of the method: as §1
K562 [4] = test: Induction of apoptosis in human K562 cells after 48 hrs by Annexin V-FITC/propidium iodide staining based flow cytometry; type: functional, cell-based; summary of the method: as §1
K562 [5] = test: Induction of cell cycle arrest in human K562 cells assessed as accumulation at G2/M phase at 5 uM after 24 hrs by propidium iodide staining based flow cytometry (reference value: 18.96%); type: functional
K562 [6] = test: Induction of apoptosis in human K562 cells assessed as late apoptotic cells level at 20 uM after 24 hrs by Annexin V-FITC/propidium iodide staining based flow cytometry (reference value: 0.79%); type: functional; summary of the method: as §1
MGC-803 = test: Cytotoxicity against human MGC803 cells after 48 hrs by SRB assay; type: functional, cell-based; details: MGC-803, 48 h
Summary of the method: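 Cells seeded at 5 × 10³ per well and allowed to attach for 12 h, then exposed to a range of drug concentrations in their own medium for 48 h. Fixed with ice-cold TCA for 1 h at 4 °C, washed, then stained with 0.4% SRB for 30 min at room temperature. IC50 is the mean of three independent experiments.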

K562 [7] = test: Induction of cell cycle arrest in human K562 cells assessed as accumulation at S phase at 10 uM after 24 hrs by propidium iodide staining based flow cytometry (reference value: 44.90%); type: functional
K562 [8] = test: Induction of apoptosis in human K562 cells assessed as early apoptotic cells level at 10 uM after 24 hrs by Annexin V-FITC/propidium iodide staining based flow cytometry (reference value: […]); type: functional
K562 [9] = test: Induction of cell cycle arrest in human K562 cells assessed as accumulation at G2/M phase at 20 uM after 24 hrs by propidium iodide staining based flow cytometry (reference value: 18.96%); type: functional
K562 [10] = test: Reduction in CDK2 protein expression in human K562 cells at 5 to 30 uM after 24 hrs by Western blotting method; type: functional, cell-based
K562 [11] = test: Induction of apoptosis in human K562 cells assessed as necrotic cells level at 5 uM after 48 hrs by Annexin V-FITC/propidium iodide staining based flow cytometry (reference value: 0.01%); type: functional; summary of the method: as §1
K562 [12] = test: Induction of apoptosis in human K562 cells assessed as early apoptotic cells level at 15 uM after 24 hrs by Annexin V-FITC/propidium iodide staining based flow cytometry (reference value: […]); type: functional

With `COc1ccc(N2C(=O)/C(=C3/C(=O)Nc4ccccc43)c3ccccc32)cc1` the Activity (K562 [1]) was 93.14%, the Activity (K562 [2]) was “Dose-dependent effect” and the Activity (K562 [3]) was 19.3%. The Activity (K562 [4]) was “Dose-dependent effect”, the Activity (K562 [5]) was 16.81% and the Activity (K562 [6]) was 12.65%. For the same compound, the IC50 (MGC-803) was 122 µM, the Activity (K562 [7]) was 50.88% and the Activity (K562 [8]) was 4.4%. The Activity (K562 [9]) was 11.65%, the inhibition (K562 [10]) was “Dose-dependent effect” and the Activity (K562 [11]) was 0%. It also gave an Activity (K562 [12]) of 5.34%.
